Here are results for 73 sequences from the array DNA melting data of Ke et al. (doi:10.1101/2024.01.08.574731).

Data set [1] is described as follows: folding enthalpy; higher = less favourable; fluorescence melt of hairpins on a sequencing array, two-state fit. As to conditions: sodium 0.088 M. In short, it runs like this:
(§1)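 In 50 mM Na-HEPES pH 8.0 containing 25 mM NaCl, hairpins from the library on a sequenced MiSeq flow cell were imaged for Cy3 fluorescence at 2.5 °C steps up to 60 °C, with Cy3 and quencher oligos annealed. After normalisation to pre-quench Cy3 and to control constructs, two-state fits with bootstrapping gave melting temperature and folding enthalpy. Four replicates were combined by inverse-variance weighting, and fitted temperatures were shifted up by 9.35 °C to match UV melts.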

The nature of data set [2]: melting temperature; fluorescence melt of hairpins on a sequencing array, two-state fit, raised by 9.35 °C to match UV melts. As to conditions: sodium 0.088 M. Put shortly: as §1

Regarding GCCACTGGAAACAGTGAC (.(((((....))))).), the folding enthalpy in data set [1] was -18.9 kcal/mol. Moreover, the Tm in data set [2] was determined as 46.3 °C.
Turning to GCCACTTCGAAAGAAGGC (((..(((....)))))), the folding enthalpy in data set [1] was -13 kcal/mol. In addition, the Tm in data set [2] was found to be 35.5 °C.
The like results for GCCAGAGAAATCTGGC ((((((....)))))) were, in that order, -31.8 kcal/mol and 64.3 °C.
The corresponding values for GCCAGCACGAAAGTGGGC (((..(((....)))))) are -26.9 kcal/mol and 50.9 °C.
The like results for GCCAGCGAAAGCTACGGC ((((((....)))..))) were, in that order, -19.9 kcal/mol and 49.8 °C.
Regarding GCCAGCGAAAGCTTAGGC ((((((....)))..))), the folding enthalpy in data set [1] is -27.3 kcal/mol. Besides, the Tm in data set [2] is 52 °C.
The corresponding values for GCCAGCGAAAGCTTGGC ((((((....))).))) are -27.4 kcal/mol and 63.9 °C.
The like results for GCCAGCGAAAGCTTGGGC ((((((....)))..))) were, in that order, -26.7 kcal/mol and 52.5 °C.
Take GCCAGCGCGAAAGCGGGC (((..(((....)))))): the folding enthalpy in data set [1] was -16.1 kcal/mol. For the same sequence, in data set [2], the Tm was 61.2 °C.
The corresponding values for GCCAGCGGAAACGCCAGC ((..(((....)))..)) are -13.7 kcal/mol and 39 °C.
The corresponding values for GCCAGCGGAAACGCTAGC ((.((((....)))).)) are -20.5 kcal/mol and 49 °C.
The like results for GCCAGCGGAAACGCTGAC (.(((((....))))).) were, in that order, -13.7 kcal/mol and 51.5 °C.
Take GCCAGGCGAAAGCACGGC (((..((....))..))): in data set [1], the folding enthalpy is -18.3 kcal/mol. In data set [2], the Tm came out at 60.6 °C.
The like results for GCCAGGCGAAAGCATTGC ((.(.((....)).).)) were, in that order, -13.1 kcal/mol and 35.7 °C.
Turning to GCCAGGGGAAACCCTGAC (.(((((....))))).), in data set [1], the folding enthalpy is -15.4 kcal/mol. Further, the Tm in data set [2] worked out at 47.6 °C.
The corresponding values for GCCAGGGGAAACTCTGGC (((((.(....).))))) are -40.9 kcal/mol and 56.1 °C.
The corresponding values for GCCAGGTCGAAAGACGGC (((..(((....)))))) are -34.7 kcal/mol and 53.4 °C.
GCCAGTCGAAAGACAGGC (((.(((....))).))): in data set [1], the folding enthalpy was -29.6 kcal/mol. The Tm in data set [2] was determined as 62.8 °C.
The corresponding values for GCCAGTGCGAAAGCAGGC (((..(((....)))))) are -15.7 kcal/mol and 53.7 °C.
The corresponding values for GCCAGTGGAAACACTGAC (.(((((....))))).) are -15.8 kcal/mol and 46.1 °C.
The corresponding values for GCCATACGAAAGTACGGC (((.(((....))).))) are -37 kcal/mol and 51.5 °C.
On to GCCATAGGAAACTGTGGC ((((.((....)).)))), for which the folding enthalpy in data set [1] was -39.1 kcal/mol. In addition, the Tm in data set [2] stood at 52.2 °C.
The like results for GCCATATCGAAAGATGGC (((..(((....)))))) were, in that order, -34.6 kcal/mol and 48.2 °C.
The like results for GCCATCCGAAAGGAAGGC (((.(((....))).))) were, in that order, -31.3 kcal/mol and 57.9 °C.
On to GCCATCGAAAGATCCGGC ((((((....)))..))), for which the folding enthalpy in data set [1] was -19.6 kcal/mol. In data set [2], the Tm was 33.2 °C.
The like results for GCCATCGAAAGATTCGGC ((((((....)))..))) were, in that order, -21 kcal/mol and 36.9 °C.
In the case of GCCATCGAAAGATTGGGC ((((((....)))..))), the folding enthalpy in data set [1] was -26.8 kcal/mol. Further, the Tm in data set [2] stood at 44.1 °C.
The like results for GCCATCTCGAAAGAGGGC (((..(((....)))))) were, in that order, -35.2 kcal/mol and 48.9 °C.
The like results for GCCATGCGAAAGCAACGC ((..(((....)))..)) were, in that order, -8.26 kcal/mol and 29 °C.
The like results for GCCATGCGAAAGCACGGC (((.(((....))).))) were, in that order, -49.1 kcal/mol and 56.9 °C.
As for GCCATGCGAAAGCGAGGC (((..((....))..))), the folding enthalpy in data set [1] is -21.6 kcal/mol. For the same sequence, the Tm in data set [2] came to 60 °C.
The like results for GCCATGCGAAAGCTCGGC (((..((....))..))) were, in that order, -23.6 kcal/mol and 52.5 °C.
The like results for GCCATGCGAAAGCTGGGC (((..((....))..))) were, in that order, -26.4 kcal/mol and 62.6 °C.
GCCATGCGAAAGCTTTGC ((.(.((....)).).)): the folding enthalpy in data set [1] was -11.7 kcal/mol. Besides, the Tm in data set [2] worked out at 36.1 °C.
The like results for GCCATGGGAAACCACGGC (((.(((....))).))) were, in that order, -36.5 kcal/mol and 47.7 °C.
GCCATGGGAAACTATGGC (((((.(....).))))): the folding enthalpy in data set [1] is -37.4 kcal/mol. Also, the Tm in data set [2] turned out to be 52.5 °C.
Take GCCATTACGAAAGTAGGC (((..(((....)))))): the folding enthalpy in data set [1] is -25.6 kcal/mol. Besides, the Tm in data set [2] worked out at 42.2 °C.
The corresponding values for GCCATTGGAAACAATGAC (.(((((....))))).) are -19.1 kcal/mol and 38.8 °C.
Regarding GCCCAACGAAAGTTAGGC (((.(((....))).))), in data set [1], the folding enthalpy is -34.3 kcal/mol. Besides, the Tm in data set [2] turned out to be 48.7 °C.
The corresponding values for GCCCACCCGAAAGGGGGC (((..(((....)))))) are -17.6 kcal/mol and 58.4 °C.
With GCCCACGAAAGTGAGGC ((((((....))).))), the folding enthalpy in data set [1] was -31.1 kcal/mol. In data set [2], the Tm is 64 °C.
The like results for GCCCACGAAAGTGAGGGC ((((((....)))..))) were, in that order, -28.2 kcal/mol and 59.9 °C.
The corresponding values for GCCCACTCGAAAGAGGGC (((..(((....)))))) are -22.5 kcal/mol and 50.6 °C.
In the case of GCCCAGCGAAAGCAGTGC ((.(.((....)).).)), the folding enthalpy in data set [1] was -13.3 kcal/mol. Also, the Tm in data set [2] stood at 34.7 °C.
For the sequence GCCCAGCGAAAGCCAGGC (((..((....))..))), the folding enthalpy in data set [1] was -20.6 kcal/mol. Also, the Tm in data set [2] worked out at 55.2 °C.
As to GCCCAGCGAAAGCCTGGC (((..((....))..))), in data set [1], the folding enthalpy is -13 kcal/mol. The Tm in data set [2] came to 56.1 °C.
The corresponding values for GCCCAGCGAAAGCTACGC ((..(((....)))..)) are -5.73 kcal/mol and 30.2 °C.
The like results for GCCCAGCGAAAGCTGAGC ((.((((....)))).)) were, in that order, -15.2 kcal/mol and 63.3 °C.
The like results for GCCCAGCGAAAGCTGCGC ((.((((....)))).)) were, in that order, -17.1 kcal/mol and 59 °C.
For the sequence GCCCAGCGAAAGCTGGC (((.(((....)))))), in data set [1], the folding enthalpy was -9.03 kcal/mol. In addition, the Tm in data set [2] was found to be 61 °C.
The corresponding values for GCCCAGGGAAACCTGAGC ((.((((....)))).)) are -19.2 kcal/mol and 45.5 °C.
Consider GCCCATCGAAAGATAGGC (((.(((....))).))), for which, in data set [1], the folding enthalpy was -30.5 kcal/mol. Also, the Tm in data set [2] is 47.2 °C.
The corresponding values for GCCCCACCGAAAGGTGGC (((..(((....)))))) are -4.81 kcal/mol and 40.7 °C.
The corresponding values for GCCCCAGGAAACCGGGAC (.(((.(....).))).) are -16.3 kcal/mol and 31.1 °C.
The corresponding values for GCCCCAGGAAACTGAGGC (((.(((....))).))) are -33.5 kcal/mol and 47.5 °C.
Turning to GCCCCCACGAAAGTGGGC (((..(((....)))))), the folding enthalpy in data set [1] was -5.47 kcal/mol. Further, in data set [2], the Tm was 38.6 °C.
The corresponding values for GCCCCCCGAAAGGGTGGC (((.(((....))).))) are -33.1 kcal/mol and 64.2 °C.
The corresponding values for GCCCCCGAAAGGGAGGGC ((((((....)))..))) are -30 kcal/mol and 59.8 °C.
In the case of GCCCCCGAAAGGGCAGGC ((((((....)))..))), the folding enthalpy in data set [1] is -17.9 kcal/mol. Besides, the Tm in data set [2] is 50.4 °C.
The corresponding values for GCCCCCGAAAGGGGAGGC ((((((....)))..))) are -13.8 kcal/mol and 59.9 °C.
The like results for GCCCCCGAAAGGGTGGC ((((((....))).))) were, in that order, -21 kcal/mol and 65.9 °C.
The like results for GCCCCCGGAAACGGAGGC (((.(((....))).))) were, in that order, -35 kcal/mol and 54.9 °C.
In the case of GCCCCGCGAAAGCGACGC ((..(((....)))..)), the folding enthalpy in data set [1] was -10.6 kcal/mol. Also, the Tm in data set [2] is 31.3 °C.
The corresponding values for GCCCCGCGAAAGCGATGC ((..(((....)))..)) are -11.7 kcal/mol and 34.2 °C.
The like results for GCCCCGCGAAAGCGCGGC (((.(((....))).))) were, in that order, -17.4 kcal/mol and 64.4 °C.
The corresponding values for GCCCCGCGAAAGCGGTGC ((.((((....)))).)) are -15.7 kcal/mol and 61.5 °C.
Consider GCCCCGCGAAAGCGTTGC ((..(((....)))..)), for which, in data set [1], the folding enthalpy is -9.75 kcal/mol. Besides, in data set [2], the Tm is 33.5 °C.
The corresponding values for GCCCCTGGAAACAGAGGC (((.(((....))).))) are -27.7 kcal/mol and 46.3 °C.
The like results for GCCCGAGGAAACTCAGGC (((.(((....))).))) were, in that order, -27.2 kcal/mol and 45.1 °C.
The corresponding values for GCCCGCGAAAGCGGTGGC ((((((....)))..))) are -12.2 kcal/mol and 57.7 °C.
Consider GCCCGCGGAAACGCAGGC (((.(((....))).))), for which the folding enthalpy in data set [1] was -32.4 kcal/mol. Besides, the Tm in data set [2] worked out at 62.4 °C.
As for GCCCGCGGAAACGCGGAC (.(((((....))))).), in data set [1], the folding enthalpy is -9.8 kcal/mol. Moreover, the Tm in data set [2] worked out at 57 °C.
For the sequence GCCCGCTCGAAAGAGGGC (((..(((....)))))), the folding enthalpy in data set [1] is -40.6 kcal/mol. Further, in data set [2], the Tm turned out to be 54.6 °C.
